# Bioassay records: PubChem, Sanford-Burnham Center for Chemical Genomics
# Sampled rows, rich in hits. Any-hit rate of the full collection: about 1.5%.
# APJ ag: activates the human apelin receptor APJ | CHO-K1 APJ PathHunter beta-arrestin, luminescence; 0% DMSO wells, 100% apelin | 330,000 tested, 0.11% active | activation, % at 20 µM | P35414;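 active = activation more than six SD over the plate average, tested at 20 µM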;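 also: 0% = DMSO alone and 100% = apelin-13 at 10 nM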
# Target sequence (P35414 whole entry, looked up): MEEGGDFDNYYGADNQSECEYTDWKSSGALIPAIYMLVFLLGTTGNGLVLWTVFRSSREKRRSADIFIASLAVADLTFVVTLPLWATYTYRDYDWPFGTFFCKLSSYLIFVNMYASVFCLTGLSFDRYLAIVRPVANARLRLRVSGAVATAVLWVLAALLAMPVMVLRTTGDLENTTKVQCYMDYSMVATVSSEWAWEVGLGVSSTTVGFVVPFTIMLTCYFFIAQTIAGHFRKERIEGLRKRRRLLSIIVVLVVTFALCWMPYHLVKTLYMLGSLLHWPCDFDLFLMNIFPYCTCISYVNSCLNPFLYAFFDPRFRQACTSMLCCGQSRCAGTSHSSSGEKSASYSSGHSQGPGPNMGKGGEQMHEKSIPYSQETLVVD
#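 Assay system – PathHunter CHO-K1 APJ (AGTRL-1) beta-arrestin reporter cells · Compound – one dose, 20 µM compound, 1% DMSO · Timing – compound 90 min 25 °C, reagent 1 h · Measured by – luminescence from split beta-galactosidase complementation, Galacton Star/Emerald II substrate · Measure – beta-arrestin recruitment to APJ as agonist activity, luminescent signal · Benchmarks – DMSO vs Apelin-13 10 nM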
# APJ antagonist: antagonists of human APJ apelin receptor. CHO-K1 APJ beta-arrestin complementation, luminescence. inhibition, % at 20 µM. 330,000 tested, 0.32% active. AID 2521;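 active = inhibition above about 40% at 20 µM, limit read from the data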;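 also: cells challenged with 10 nM apelin-13 agonist together with compound; plate controls were apelin-13 plus DMSO wells for no effect and DMSO wells lacking apelin-13 for full effect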
# EBI2 block: EBI2 (human) antagonism | EBI2 beta-arrestin recruitment, luminescence, 7a,25-OHC stimulated | inhibition, % at 5 µM | AID 651636 | P32249 | 360,000 tested, 0.81% active; in the data active = inhibition above about 38%;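 also: enzyme fragment complementation signal reports receptor beta-arrestin coupling in cells; 0% = agonist plus DMSO wells and 100% = wells without agonist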
# CXCR6 block: blocks human CXCR6 beta-arrestin recruitment | O00574 | CHO-K1 PathHunter CXCR6 beta-arrestin, luminescence | inhibition, % at 20 µM | 360,000 tested, 0.36% active; in the data active = inhibition above about 34%, passing the limit was not always enough;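 also: antagonist mode with CXCL16 agonist at 10 nM final; 0% = 10 nM CXCL16 with DMSO and 100% = unstimulated wells without agonist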
# CCR6 antagonist: CCR6 (human) receptor antagonism. AID 493098. inhibition, % at 20 µM. CHO-K1 CCR6 PathHunter beta-arrestin, luminescence, CCL20-stimulated. 340,000 tested, 0.49% active. P51684;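 active = compounds whose inhibition of the agonist-driven luminescence signal at 20 µM reaches about 50%, limit read from the data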;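 also: cells stimulated with CCL20 at 14 nM final; plate controls were DMSO with CCL20 for no effect and DMSO without agonist for full effect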
# APJ ag confirm: confirmation of human APJ apelin receptor agonists | activation, % at 20 µM | CHO-K1 APJ PathHunter beta-arrestin, luminescence | 310 tested, 10% active | shares compounds with APJ ag;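 active = activation above 40%, taking the highest of four retests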;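 also: plate controls were DMSO wells for no effect and apelin-13 at 10 nM for full effect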
# * hit, by the source's call; . = no result given.
SMILES,APJ ag,APJ antagonist,EBI2 block,CXCR6 block,CCR6 antagonist,APJ ag confirm
O=C(COC(=O)c1ccco1)Nc1cc(S(=O)(=O)N2CCCCC2)ccc1Cl,-3,-1,11,8,9,.
Cc1ccc(Oc2nnc(-c3ccccc3)cc2C#N)cc1,22*,10,-4,0,-14,21
O=C(c1cc(-c2cccnc2)nc2ccccc12)N1CCN(S(=O)(=O)c2cccs2)CC1,0,-47,11,7,4,.
N#Cc1c2ccc([N+](=O)[O-])cc2[n+]([O-])n1-c1ccccc1,13*,-237,-23,-15,.,12
CCCn1c(=O)c(C(=O)Nc2c(C)n(C)n(-c3ccccc3)c2=O)c(O)c2ccccc21,26*,-12,-3,9,-11,19
O=S(=O)(/N=C(/Nc1cccnc1Cl)c1ccccc1)c1ccccc1,-1,9,-10,-2,3,.
O=C1NC[C@H](CCCCN2C[C@H](Cc3ccccc3)N(CCC3CCCCC3)C(=O)C2=O)N(CCc2ccc(O)cc2)C1=O,.,.,3,0,.,.
C=CCn1cn[nH]c1=S,-3,21,-9,-1,2,.
CC(C)CN(Cc1cc(=O)oc2cc(-c3ccccc3)c(O)cc12)CC(C)C,19*,-33,-40,-11,-24,23
COc1ccc(C(=O)O/N=C(\N)c2ccccc2Cl)cc1OC,11*,-40,-12,-18,-15,39
CC(=O)Nc1ccc(Nc2nc(-c3sc(C)nc3C)cs2)cc1,5,-17,1,-4,5,.
O=c1oc2cc(OCc3ccc([N+](=O)[O-])cc3)ccc2c2c1CCCC2,62*,7,-17,-10,-14,4
COc1cc2ccccc2cc1C(=O)Nc1ccc(N2CCN(C(=O)C(C)C)CC2)cc1,20*,-29,21,6,1,11
CCn1c(C)nc2cc(-c3nnc(-c4c(-c5ccccc5)noc4C)o3)ccc21,17*,-5,30,-2,-24,5
Cc1ncc(CO)c2c1Oc1nc(-c3ccccc3)nc(SCC(=O)N(C)c3ccccc3)c1C2,28*,-134,.,.,.,23
CC1CCN(CCNC(=O)c2ccc3c(=O)n(Cc4ccc(Cl)cc4)c(=S)[nH]c3c2)CC1,33*,0,-1,1,-5,9
COc1cc2cc(C(=O)N3CCN(c4ccccc4OC)CC3)[nH]c2cc1OC,-1,-3,6,-3,12,.
CC(C)C(OC(=O)c1oc2ccccc2c1CSC1CCCCC1)C(=O)NC(N)=O (stereo not given),-4,-7,.,.,.,.
CCCCCN=C(N)N/N=C/c1c[nH]c2ccc(OC)cc12,35*,-20,5,27,55*,39
CCOc1ccc2nc3cc(NCc4ccc(OC)cc4)ccc3c(N)c2c1,30*,-15,-12,-12,-10,-4
Cc1ccc(NC(=O)CNCc2cccs2)c(Br)c1,-1,-1,7,3,8,.
O=C(O)C1CCN(C(=O)Cc2ccccc2)CC1,-2,-7,7,-6,11,.
COc1ccc(C(CNS(=O)(=O)c2ccc(NC(C)=O)c(OC)c2)N2CCCCC2)cc1 (stereo not given),-2,-5,3,-2,2,.
CC1CCN(c2ccc(C(=O)Nc3ccc4c(c3)OCO4)cc2[N+](=O)[O-])CC1,-3,22,13,17,17,.
CCN(CC)CCNC(=O)c1ccc(NC(=O)c2cc(-c3ccco3)nc3ccccc23)cc1,55*,-19,5,4,7,2
SMILES,APJ ag,APJ antagonist,EBI2 block,CXCR6 block,CCR6 antagonist,APJ ag confirm
O=C1NC[C@H](CCCCN2CCN(Cc3ccccc3)C(=O)C2=O)N(CCC2CCCCC2)C1=O,.,.,5,-6,.,.
CCN1C(=O)c2ccc(C(=O)NCc3ccc4c(c3)OCO4)cc2C1=O,0,1,8,-3,-6,.
O=C(/C=C/c1ccc(OCCCF)cc1)Nc1ccnc(-c2ccncc2)n1,16*,-24,7,-7,-18,36
CC1CCN(S(=O)(=O)c2ccc3nc(N4CCN(c5ccccc5)CC4)ccc3c2)CC1,53*,-2,.,.,-12,11
Cc1cccc(/C(N)=N/OC(=O)c2cccc3ccccc23)c1,36*,-128,-3,-33,.,32
O=S(=O)(c1ccc(NC(=S)NCCc2ccccc2)cc1)N1CCOCC1,0,-11,10,10,-4,.
CC(=O)CSc1ccc(-c2nc3cc(C)c(C)cc3[nH]2)cn1,-3,-4,31,-16,-10,.
COc1ccc(-n2nc(C)c3sc(C)nc3c2=O)cc1,-1,-1,-6,-8,1,.
O=C(NC(Cc1ccccc1)C(=O)N1CCN(S(=O)(=O)c2ccccc2F)CC1)c1ccccc1 (stereo not given),26*,7,4,0,0,9
C#CCN(C[C@H]1[C@H](OC(=O)NCc2ccc(OC)c(OC)c2)[C@H](OC(=O)NCc2ccc(OC)c(OC)c2)C[C@@H](C(=O)OC)[C@H]1C(=O)OC)S(=O)(=O)c1ccc(C)cc1,.,.,-2,4,.,.
COc1ccc(OC)c2sc(N(CCCN(C)C)C(=O)c3ccc(S(=O)(=O)N4CCc5ccccc5C4)cc3)nc12,45*,-59,.,.,.,22
O=C1/C(=C/c2cccc([N+](=O)[O-])c2)CCc2ccccc21,-6,18,-71,15,23,.
CS(=O)c1nc(-c2ccc(Br)cc2)cc(-c2ccccc2)c1C#N (stereo not given),36*,-6,64*,-16,10,18
CCOCCCNC(=O)CN1C(=O)COc2ccc(S(=O)(=O)N3CCOCC3)cc21,-5,12,-9,-3,-7,.
CCc1nc2c(OCC3CCCCC3)cccn2c1N(C=O)Cc1ccc(OC)cc1,.,.,16,12,.,.
Cc1cc(C(=O)CSc2nc3ccccc3[nH]2)c(C)n1CC1CCCO1 (stereo not given),21*,-27,-97,-5,-43,13
O=S1(=O)CCN(C2CC2)CC1,.,.,-4,-2,.,.
C[C@H](CO)N1C[C@H](C)[C@@H](CN(C)Cc2cccc(F)c2)Oc2cc(-c3cccc(C#N)c3)ccc2S1(=O)=O,.,.,2,3,.,.
O=C(CSc1nc2ccccc2c(=O)[nH]1)NCc1ccc(Cl)cc1,0,8,-2,-3,-2,.
COc1ccc(C(=O)N/C(=C\c2ccco2)C(=O)OCc2ccco2)cc1,0,-6,-7,-7,10,.
